In ChEMBL document CHEMBL3596093, “Synthesis and antimicrobial evaluation of 5-aryl-1,2,4-triazole-3-thione derivatives containing a rhodanine moiety” (2015):
In brackets after ≈: the same amount, converted by molar mass.

Experiments:
[1] = system: Escherichia coli; assay: Bactericidal activity against Escherichia coli KCTC 1924 after 24 hrs by agar plate method; assay type: functional; details: KCTC 1924, 24 h
How it was run: (§1)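 Samples of 5 µL from MIC wells with no visible growth were plated onto fresh Mueller-Hinton agar and incubated a further 24 h at 37 °C. MBC is the lowest concentration giving no visible colony growth on the agar. Assays were run in triplicate.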

[2] = system: Staphylococcus aureus; assay: Antibacterial activity against Staphylococcus aureus RN4220 after 24 hrs by two-fold serial dilution method; assay type: functional; details: RN4220, 24 h
How it was run: (§2)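 Broth microdilution MIC. Bacteria grown to mid-log phase in Mueller-Hinton broth, diluted 1000-fold, about 10^5 CFU/mL. Compounds from DMSO stocks, two-fold serial dilution from a final 64 µg/mL. Incubation at 37 °C for 24 h. Growth read as absorbance at 630 nm on a microplate reader. Run in triplicate.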

[3] = system: Pseudomonas aeruginosa; assay: Antibacterial activity against Pseudomonas aeruginosa 2004 after 24 hrs by two-fold serial dilution method; assay type: functional; details: Pseudomonas aeruginosa, 2004, 24 h
How it was run: (§3)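 Strains grown to mid-log phase in Mueller-Hinton broth, then diluted 1000-fold in the same broth to about 10^5 CFU/mL. Compounds were made up as DMSO stocks and two-fold serially diluted from a final top concentration of 64 µg/mL. Incubation was 37 °C for 24 h. Growth was read as absorbance at 630 nm on a microplate reader. MIC assays were run in triplicate.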

[4] = system: Escherichia coli; assay: Ratio of MBC to MIC for Escherichia coli KCTC 1924; assay type: functional
How it was run: (§4)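 The ratio divides MBC by MIC for the same strain. MIC comes from two-fold broth microdilution in Mueller-Hinton broth (about 10^5 CFU/mL, 37 °C, 24 h, absorbance at 630 nm). MBC comes from subculturing 5 µL from clear wells onto Mueller-Hinton agar for another 24 h at 37 °C, taken as the lowest concentration with no colonies.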

[5] = system: Escherichia coli; assay: Antibacterial activity against Escherichia coli KCTC 1924 after 24 hrs by two-fold serial dilution method; assay type: functional; details: KCTC 1924, 24 h; how it was run: as §3
[6] = system: Streptococcus mutans; assay: Bactericidal activity against Streptococcus mutans 3065 after 24 hrs by agar plate method; assay type: functional; details: Streptococcus mutans, 3065, 24 h; how it was run: as §1
[7] = system: Escherichia coli; assay: Antibacterial activity against Escherichia coli CCARM 1356 after 24 hrs by two-fold serial dilution method; assay type: functional; details: CCARM 1356, 24 h; how it was run: as §3
[8] = system: Staphylococcus aureus; assay: Antibacterial activity against quinolone-resistant Staphylococcus aureus CCARM 3519 after 24 hrs by two-fold serial dilution method; assay type: functional; details: CCARM 3519, 24 h; how it was run: as §2
[9] = system: Staphylococcus aureus; assay: Ratio of MBC to MIC for Staphylococcus aureus KCTC 503; assay type: functional; how it was run: as §4
[10] = system: Staphylococcus aureus; assay: Antibacterial activity against Staphylococcus aureus KCTC 503 after 24 hrs by two-fold serial dilution method; assay type: functional; details: KCTC 503, 24 h; how it was run: as §3
[11] = system: Staphylococcus aureus; assay: Antibacterial activity against methicillin-resistant Staphylococcus aureus CCARM 3167 after 24 hrs by two-fold serial dilution method; assay type: functional; details: CCARM 3167, 24 h; how it was run: as §2
[12] = system: Staphylococcus aureus; assay: Bactericidal activity against quinolone-resistant Staphylococcus aureus CCARM 3505 after 24 hrs by agar plate method; assay type: functional; details: CCARM 3505, 24 h
How it was run: (§5)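 5 µL from each well without visible growth plated on fresh Mueller-Hinton agar, then 37 °C for a further 24 h. MBC is the lowest concentration giving no visible colonies. Run in triplicate.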

[13] = system: Staphylococcus aureus; assay: Bactericidal activity against Staphylococcus aureus RN4220 after 24 hrs by agar plate method; assay type: functional; details: RN4220, 24 h; how it was run: as §1
[14] = system: Pseudomonas aeruginosa; assay: Antibacterial activity against Pseudomonas aeruginosa 2742 after 24 hrs by two-fold serial dilution method; assay type: functional; details: Pseudomonas aeruginosa, 2742, 24 h; how it was run: as §3
[15] = system: Staphylococcus aureus; assay: Bactericidal activity against Staphylococcus aureus KCTC 503 after 24 hrs by agar plate method; assay type: functional; details: KCTC 503, 24 h; how it was run: as §5
[16] = system: Staphylococcus aureus; assay: Ratio of MBC to MIC for Staphylococcus aureus KCTC 209; assay type: functional; how it was run: as §4
[17] = system: Staphylococcus aureus; assay: Antibacterial activity against methicillin-resistant Staphylococcus aureus CCARM 3506 after 24 hrs by two-fold serial dilution method; assay type: functional; details: CCARM 3506, 24 h; how it was run: as §2
[18] = system: Candida albicans; assay: Antifungal activity against Candida albicans 7535 after 24 hrs by two-fold serial dilution method; assay type: functional; details: Candida albicans, 7535, 24 h
[19] = system: Staphylococcus aureus; assay: Bactericidal activity against methicillin-resistant Staphylococcus aureus CCARM 3506 after 24 hrs by agar plate method; assay type: functional; details: CCARM 3506, 24 h; how it was run: as §5
[20] = system: Candida albicans; assay: Fungicidal activity against Candida albicans 7535 after 24 hrs by agar plate method; assay type: functional; details: Candida albicans, 7535, 24 h
[21] = system: Salmonella typhimurium; assay: Antibacterial activity against Salmonella typhimurium 2421 after 24 hrs by two-fold serial dilution method; assay type: functional, Salmonella enterica subsp. enterica serovar Typhimurium; details: Salmonella enterica, 2421, 24 h; how it was run: as §3
[22] = system: Staphylococcus aureus; assay: Bactericidal activity against quinolone-resistant Staphylococcus aureus CCARM 3519 after 24 hrs by agar plate method; assay type: functional; details: CCARM 3519, 24 h; how it was run: as §5
[23] = system: Staphylococcus aureus; assay: Bactericidal activity against Staphylococcus aureus KCTC 209 after 24 hrs by agar plate method; assay type: functional; details: KCTC 209, 24 h; how it was run: as §1
[24] = system: Streptococcus mutans; assay: Antibacterial activity against Streptococcus mutans 3065 after 24 hrs by two-fold serial dilution method; assay type: functional; details: Streptococcus mutans, 3065, 24 h; how it was run: as §3
[25] = system: Staphylococcus aureus; assay: Antibacterial activity against Staphylococcus aureus KCTC 209 after 24 hrs by two-fold serial dilution method; assay type: functional; details: KCTC 209, 24 h; how it was run: as §3
[26] = system: Staphylococcus aureus; assay: Bactericidal activity against methicillin-resistant Staphylococcus aureus CCARM 3167 after 24 hrs by agar plate method; assay type: functional; details: CCARM 3167, 24 h; how it was run: as §5
[27] = system: Staphylococcus aureus; assay: Antibacterial activity against quinolone-resistant Staphylococcus aureus CCARM 3505 after 24 hrs by two-fold serial dilution method; assay type: functional; details: CCARM 3505, 24 h; how it was run: as §2
[28] = system: Staphylococcus aureus subsp. aureus RN4220; assay: Ratio of MBC to MIC for Staphylococcus aureus RN4220; assay type: functional; how it was run: as §4

Row | SMILES | MIC [2] [µg/mL] | MIC [3] [µg/mL] | MIC [5] [µg/mL] | MBC [6] [µg/mL] | MIC [7] [µg/mL] | MIC [8] [µg/mL] | MIC [10] [µg/mL] | MIC [11] [µg/mL] | MBC [12] [µg/mL] | MBC [13] [µg/mL] | MIC [14] [µg/mL] | MBC [15] [µg/mL] | MIC [17] [µg/mL] | MIC [18] [µg/mL] | MBC [19] [µg/mL] | MIC [21] [µg/mL] | MBC [22] [µg/mL] | MIC [24] [µg/mL] | MBC [26] [µg/mL] | MIC [27] [µg/mL] | also measured
1 | O=C(O)[C@H](Cc1ccccc1)N1C(=O)/C(=C/c2ccc(/C=N/n3c(-c4cccc(Cl)c4)n[nH]c3=S)cc2)SC1=S | 8 (≈ 13.2 µM) | > 128 | 8 (≈ 13.2 µM) | > 32 | > 128 | 8 (≈ 13.2 µM) | 8 (≈ 13.2 µM) | 8 (≈ 13.2 µM) | 32 (≈ 52.8 µM) | 8 (≈ 13.2 µM) | > 128 | 16 (≈ 26.4 µM) | 16 (≈ 26.4 µM) | 8 (≈ 13.2 µM) | 16 (≈ 26.4 µM) | > 128 | 32 (≈ 52.8 µM) | 4 (≈ 6.6 µM) | 8 (≈ 13.2 µM) | 8 (≈ 13.2 µM) | MBC [1]: 8 µg/mL (≈ 13.2 µM); Ratio [4]: <=4; Ratio [9]: <=4; Ratio [16]: 2; MFC [20]: 8 µg/mL (≈ 13.2 µM); MBC [23]: 16 µg/mL (≈ 26.4 µM); MIC [25]: 8 µg/mL (≈ 13.2 µM)
2 | COc1c(N2CCNC(C)C2)c(F)cc2c(=O)c(C(=O)O)cn(C3CC3)c12 (stereo not drawn) [GATIFLOXACIN] | 0.25 (≈ 0.666 µM) | 1 (≈ 2.66 µM) | 2 (≈ 5.33 µM) | 0.5 (≈ 1.33 µM) | 16 (≈ 42.6 µM) | 4 (≈ 10.7 µM) | 4 (≈ 10.7 µM) | 2 (≈ 5.33 µM) | 8 (≈ 21.3 µM) | 0.25 (≈ 0.666 µM) | 1 (≈ 2.66 µM) | 4 (≈ 10.7 µM) | 2 (≈ 5.33 µM) | 0.5 (≈ 1.33 µM) | 2 (≈ 5.33 µM) | 0.5 (≈ 1.33 µM) | 4 (≈ 10.7 µM) | 0.5 (≈ 1.33 µM) | 2 (≈ 5.33 µM) | 8 (≈ 21.3 µM) | MBC [1]: 2 µg/mL (≈ 5.33 µM); MFC [20]: 0.5 µg/mL (≈ 1.33 µM); MBC [23]: 2 µg/mL (≈ 5.33 µM); MIC [25]: 2 µg/mL (≈ 5.33 µM)
3 | O=C(O)[C@H](Cc1ccccc1)N1C(=O)/C(=C/c2ccc(/C=N/n3c(-c4ccccc4Cl)n[nH]c3=S)cc2)SC1=S | 16 (≈ 26.4 µM) | > 128 | > 128 | > 128 | > 128 | 16 (≈ 26.4 µM) | 16 (≈ 26.4 µM) | 16 (≈ 26.4 µM) | > 128 | 32 (≈ 52.8 µM) | > 128 | 64 (≈ 106 µM) | 16 (≈ 26.4 µM) | > 64 | 64 (≈ 106 µM) | > 128 | > 128 | 16 (≈ 26.4 µM) | 32 (≈ 52.8 µM) | 16 (≈ 26.4 µM) | Ratio [28]: 2; Ratio [9]: <=4; MIC [25]: > 64 µg/mL
4 | COc1c(N2C[C@@H]3CCCN[C@@H]3C2)c(F)cc2c(=O)c(C(=O)O)cn(C3CC3)c12 [MOXIFLOXACIN] | 0.25 (≈ 0.623 µM) | 2 (≈ 4.98 µM) |  | 0.25 (≈ 0.623 µM) | 128 (≈ 319 µM) | 4 (≈ 9.96 µM) | 2 (≈ 4.98 µM) | 1 (≈ 2.49 µM) | 4 (≈ 9.96 µM) | 0.25 (≈ 0.623 µM) |  | 2 (≈ 4.98 µM) | 1 (≈ 2.49 µM) | 0.5 (≈ 1.25 µM) | 1 (≈ 2.49 µM) | 0.5 (≈ 1.25 µM) | 4 (≈ 9.96 µM) | 0.25 (≈ 0.623 µM) | 1 (≈ 2.49 µM) | 4 (≈ 9.96 µM) | MFC [20]: 0.5 µg/mL (≈ 1.25 µM)
